High-throughput results as filed in PubChem BioAssay.
Most compounds without a hit are left out; they make up all but 29% or so of the library.
Ecoli WT expand – E. coli BW25113 growth inhibition, expanded screen; AID 710; OD600 absorbance; growth inhibition, % at 100 µM; actives 0.15% (n = 98,000);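 active = growth inhibition above about 50% at one test dose, limit read from the data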;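 also: growth measured after 20 h incubation at 37 °C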
CYP2C9 inhib – inhibitors of human CYP2C9 | CYP2C9 Supersomes, luciferin-H conversion, luminescence | inhibition, % at 5 µM | actives 20% (n = 96,000);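 active = blocking of liver enzyme CYP2C9 beyond about 50% at 5 µM, limit read from the data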
Target sequence (P11712 whole entry, looked up): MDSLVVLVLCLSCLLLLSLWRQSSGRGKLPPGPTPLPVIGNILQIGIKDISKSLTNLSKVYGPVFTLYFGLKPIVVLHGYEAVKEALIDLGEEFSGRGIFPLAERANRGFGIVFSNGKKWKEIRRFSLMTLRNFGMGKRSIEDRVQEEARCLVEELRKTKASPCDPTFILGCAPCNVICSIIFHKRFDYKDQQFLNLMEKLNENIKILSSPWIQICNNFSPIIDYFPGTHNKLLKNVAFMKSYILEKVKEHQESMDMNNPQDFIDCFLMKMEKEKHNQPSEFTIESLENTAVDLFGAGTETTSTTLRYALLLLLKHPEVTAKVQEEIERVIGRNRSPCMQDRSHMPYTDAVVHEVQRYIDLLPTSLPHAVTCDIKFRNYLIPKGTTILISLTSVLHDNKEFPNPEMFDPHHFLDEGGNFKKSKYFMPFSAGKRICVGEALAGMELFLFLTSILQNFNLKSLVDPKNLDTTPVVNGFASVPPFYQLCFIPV
Ecoli tolC – blocks growth of E. coli BW25113 tolC mutant; OD615; growth inhibition, % at 10 µM (by protocol); actives 2.2% (n = 65,000); AID 573;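 active = growth inhibition at or above a cutoff equal to the mean over every tested compound plus 3 SD, cut at about 60% in these data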;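 also: growth measured after 20 h incubation at 37 °C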
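Test system – E. coli BW25113 ΔtolC::kan, tolC deletion mutant strain · Detection – OD at 615 nm · Buffer or medium – LB with kanamycin 50 µg/mL · Times – 20 h compound exposure of bacteria at 37 °C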
CYP2C9 act – activators of human CYP2C9 | activation factor at 5 µM | recombinant CYP2C9, luciferin-H conversion, luminescence; stronger effect = higher value; factor 1 = untreated enzyme, 0 = blocked | actives 1.4% (n = 96,000) | AID 1024;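 active = activation factor of 2 or more for CYP2C9 at a 5 µM dose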;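 also: 0 = sulfaphenazole-blocked wells and 1 = vehicle-only wells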
CYP2C19 activ – increases human CYP2C19 enzyme activity; P33261; activation factor at 5 µM; recombinant CYP2C19, luciferin-H EGE luminescence; stronger effect = higher value; 0 = fully inhibited enzyme, 1 = untreated enzyme; 96,000 tested, under 10 active;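 active = activation factor of at least 2 at 5 µM in the primary screen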;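 also: 0 = wells with 2.5 mM tranylcypromine and 1 = vehicle-only wells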
CYP2C19 inhib – human CYP2C19 inhibition; P33261; CYP2C19 Supersomes, luciferin-H EGE luminescence, 30 min; inhibition, % at 5 µM; actives 21% (n = 96,000); AID 778;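 active = CYP2C19 inhibition above a set limit at 5 µM in the primary screen, cut at about 50% in these data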;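 also: plate controls were negative control wells for no effect and 2.5 mM tranylcypromine positive control for full effect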
Numbers without * were called inactive; / = not tested or not shown.

SMILES	Ecoli WT expand	CYP2C9 inhib	Ecoli tolC	CYP2C9 act	CYP2C19 activ	CYP2C19 inhib
COCCNC(=O)c1c(NC(=O)c2nc(SC)ncc2Cl)sc2c1CCCC2	-6	-1	/	1	1.1	-6
O=C(Nc1ccon1)c1cccc(C(F)(F)F)c1	5	2	-9	1	0.6	39
Cc1ccc(Cn2c(CN(C)Cc3ccccc3)nc3c2c(=O)n(C)c(=O)n3C)cc1	-5	94*	50	0.1	0.2	78*
Cc1cc(C)n2c(SCC(=O)Nc3cc(C)on3)nnc2n1	1	/	-4	/	/	/
Cc1nnc(SCC(=O)N(Cc2ccccc2)C(C)C)n1-c1ccccc1	1	36	/	0.6	0.9	9
Cc1cc(C)cc(NS(=O)(=O)c2ccc3oc(=O)ccc3c2)c1	1	62*	/	0.4	0	100*
Cc1cc(C)c(NN=c2c(=O)c3ccccc3c2=O)c(C)c1	-14	18	/	0.8	1	4
O=C(Nc1ccccc1N1CCCCC1)c1ccccc1F	2	-20	88*	1.2	1.1	-6
Cc1ccc(S(=O)(=O)N2CCC(C(=O)NCCCN3CCCCCC3)CC2)cc1	2	9	-10	0.9	0.9	7
COc1ccccc1CNC(=O)CN(C)CC(=O)Nc1cccc(F)c1	6	85*	-6	0.2	0.1	92*
NC(=O)c1nsc(C(=O)N(CCc2ccccc2)C(C(=O)NC2CCCC2)c2ccco2)c1N (stereo not drawn)	-5	31	7	0.7	0.6	36
Cc1cc(Cl)ccc1OC(C)C(=O)Nc1ccc(S(=O)(=O)Nc2cnc3ccccc3n2)cc1 (stereo not drawn)	8	88*	/	0.1	1	-4
O=C(NCCC1=CCCCC1)C1CC(=O)N(C2CCCCCC2)C1 (stereo not drawn)	-4	57*	11	0.4	0.5	52*
Cc1[nH]nc2c1C(c1ccc(Cl)cc1)C(C#N)=C(N)O2 (stereo not drawn)	-2	43	-2	0.6	0.5	53*
CC(=O)Nc1nc(-c2ccccc2)nc(C)c1C(C)=O	5	-5	3	1	1	-3
CC(=O)C1=C(O)C(=O)N(CCCCCC(=O)O)C1c1ccc(N(C)C)cc1 (stereo not drawn)	-3	-10	-17	1.1	1	-2
CC1CCCCC1NC(=O)CN1CCC(O)(c2ccc(F)cc2)CC1 (stereo not drawn)	7	8	4	0.9	0.9	6
COc1cc(OC)nc(Oc2ccccc2C(=O)Oc2ccc(F)cc2Cl)n1	-4	42	/	0.6	0.7	33
Oc1ccc(Br)cc1CN1CCCCCCC1	2	-9	-3	1.1	0.4	57*
O=C(CSc1nnnn1C1CCCCC1)Nc1nc2c(s1)CCCC2	3	34	98*	0.7	0.2	78*
COCCCNC(=O)c1ccc(-n2nc(C(F)(F)F)cc2-c2cccs2)cc1	-4	50*	/	0.5	0.5	53*
Cc1cc(C)c2nc(N)sc2c1	15	32	0	0.7	0.3	68*
CCCCOC(=O)Sc1nc2ccccc2o1	0	52*	-8	0.5	0.4	58*
CC(=O)C1=C(O)C(=O)N(c2ccc(C(=O)O)cc2)C1c1ccccc1 (stereo not drawn)	2	0	16	1	0.9	5
COc1ccccc1-c1nc(C#N)c(N2CCN(C(c3ccccc3)c3ccccc3)CC2)o1	-16	22	-5	0.8	0.9	14
SMILES	Ecoli WT expand	CYP2C9 inhib	Ecoli tolC	CYP2C9 act	CYP2C19 activ	CYP2C19 inhib
Fc1ccc(Cc2nnc(-c3cccs3)o2)cc1	-2	/	6	/	/	/
CC(C)NC(=O)CSc1nncn1-c1ccccc1	-2	-7	-6	1.1	1.1	-7
Cc1c(Cl)cccc1NC(=O)CN1C(=O)CSc2ncccc21	3	-256	8	3.6*	0.4	64*
COc1ccc(N2CCN(c3nc(NC(C)(C)C)nc(N4CCCCC4)n3)CC2)cc1	-17	46	-6	0.5	0.8	17
O=S(=O)(NCc1cn2ccsc2n1)c1cccs1	13	23	-12	0.8	0.8	25
Cc1cccc2c(=O)cc(C)n(CC(=O)N3CCCCC3)c12	4	24	0	0.8	0.1	88*
CCS(=O)(=O)Nc1ccc(C(=O)OC)cc1	-1	69*	-7	0.3	0.4	64*
CCc1nnc(NC(=O)C(C)Sc2ccccc2)s1 (stereo not drawn)	4	74*	1	0.3	0.2	83*
O=C(NCc1ccccc1Cl)c1cnn2cccnc12	14	-68	8	1.7	0.6	41
COc1cccc(CNC(=O)C2CCN(S(=O)(=O)c3cnc[nH]3)CC2)c1	-9	76*	-14	0.2	0.7	29
Cc1cc(C)c(C(=O)c2ccc(C(=O)NC(C)(C)C)cc2)c(C)c1	-7	20	/	0.8	0.7	30
COc1cc(NC(=O)N[C@H](C(=O)O)C(C)C)cc(OC)c1	1	-8	-9	1.1	1	2
Cc1c(Cl)cccc1NC(=O)CCC(=O)NNC(=O)c1ccccc1Cl	4	4	/	1	0.8	19
CCOC(=O)c1c(NC(=O)CCN2C(=O)c3ccccc3C2=O)sc(C(=O)OC(C)C)c1C	-4	60*	/	0.4	0.8	23
CCCCOc1ccc(Cl)cc1CSc1nnc(CC)n1N	4	64*	8	0.4	0.5	54*
COc1ccc(CNS(=O)(=O)c2cc(OCC(N)=O)c(C)cc2Cl)cc1	-4	11	/	0.9	0.9	8
CCCCn1c(-c2csc3ccccc23)n[nH]c1=S	10	89*	/	0.1	0	97*
O=C(Cn1ncc2c(=O)oc3ccccc3c21)N1CCCN(Cc2ccccc2F)C1	7	18	1	0.8	1	-1
c1ccc(CC2CCN(C(c3cccs3)c3nnnn3C3CCCC3)CC2)cc1 (stereo not drawn)	-7	88*	21	0.1	0.3	68*
CC1=N/C(=C\c2ccc([N+](=O)[O-])cc2)C(=O)N1c1ccc(Cl)cc1	-7	-18	/	1.2	1	0
Cc1ccccc1OCCn1cc(/C(N)=N/O)c2ccccc21	7	23	/	0.8	0.3	67*
O=C(Nc1ccccc1)c1ccc(S(=O)(=O)NCc2ccco2)cc1	-6	-9	-3	1.1	1.1	-14
